HIF activator: HIF pathway transcriptional activation. U2OS HRE-luciferase reporter, luminescence; normalized: DMSO 0%, desferrioxamine 100%. activation, % at 7.5 µM (by protocol). 0.32% of 300,000 active;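 active = mean activation of at least 10% of the iron chelator positive control signal, with at least half of replicates also reaching 10%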
ARNT-TACC3 inh: disruptors of human ARNT/TACC3 interaction | Q9Y6A5 | AlphaScreen His-ARNT PAS-B/GST-TACC3 binding, luminescence; TACC3 fragment carries E629A point mutation | inhibition, % at 9.99 µM | 0.66% of 390,000 active | AID 623870;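 active = mean inhibition of replicates at least 50% and at least half of replicates each reaching 50%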
T cruzi inh: T. cruzi replication inhibition; 1.4% of 300,000 active; T. cruzi beta-gal in NIH3T3, luminescence, 90 h; inhibition, % (test concentration not listed);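 active = mean inhibition across valid replicates above about 55%, limit read from the data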;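 note: signal also drops with host cell toxicity which is not excluded here; higher percent means less beta-gal luminescence so fewer parasites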
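Read-out: Parasite load inhibition, % | Test system: Mouse NIH/3T3 fibroblasts infected with β-gal-expressing T. cruzi Tulahuen C4 | Amount: 5,000 cells/well | Medium: DMEM, 2% fetal bovine serum | Signal: GalScreen β-gal luminescence, detergent lysis, 60 min | Timing: 3 h attach, ≥90 h co-culture | Also added: Tulahuen C4 trypomastigotes, 5000/well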
AI-2 QS modul: Vibrio harveyi AI-2 quorum sensing modulation; Vibrio harveyi JMH597 AI-2 luminescence/OD600 ratio, 9 h; hits give low values; strain lacks LuxN and CqsS sensors; 0 = neutral-control median; activity change, % at 7.5 µM; 0.4% of 300,000 active; AID 2094; in the data active = activity change below about -75%, passing the limit was not always enough;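 note: luminescence divided by OD600 gain over 9 h not by final OD600 alone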
Each line names hits and unclear results; the compound was inactive in the other large screens. Hits are enriched below; roughly 2% of the tested compounds scored in any of these assays.

c1ccc(N2CCN(c3nc(NCc4ccco4)c4ccccc4n3)CC2)cc1	T cruzi inh 55
C[C@H](CO)N1C[C@H](C)[C@H](CN(C)C(=O)c2ccccc2F)Oc2ncc(-c3cccnc3)cc2C1=O	none (no result: HIF activator, T cruzi inh, AI-2 QS modul)
C[C@@H]1CCCCO[C@@H](CN(C)C(=O)C2CCCCC2)[C@H](C)CN([C@@H](C)CO)C(=O)c2cc(NC(=O)C3CCCCC3)ccc2O1	none (no result: HIF activator, T cruzi inh, AI-2 QS modul)
CCN(CC)CCN1C(=O)/C(=C\c2ccc(Cl)c([N+](=O)[O-])c2)SC1=Nc1ccc(OC)cc1	T cruzi inh 57
CNC(=O)C[C@@H]1CC[C@@H]2[C@@H](COc3ccc(NC(=O)C4CCCCC4)cc3C(=O)N2C)O1	none (no result: HIF activator, T cruzi inh, AI-2 QS modul)
Cc1ccccc1C(=O)N1CCN(c2ccc(NC(=O)c3ccc([N+](=O)[O-])o3)cc2)CC1	T cruzi inh 58 (no result: ARNT-TACC3 inh, AI-2 QS modul)
Cc1cccc(N2CCN(C(=O)CCCCCn3c(=S)[nH]c4ccc(N5CCOCC5)cc4c3=O)CC2)c1C	T cruzi inh 65 (no result: ARNT-TACC3 inh)
C/C=C/c1ccc2c(c1)O[C@H](CN(C)C(=O)c1ccccn1)[C@@H](C)CN([C@@H](C)CO)S2(=O)=O	none (no result: HIF activator, T cruzi inh, AI-2 QS modul)
O=C(CSc1nnc(COc2ccc(Cl)cc2)o1)N1c2ccccc2CCc2ccccc21	T cruzi inh 66
CCN1/C(=C/c2ccc3cc(C)ccc3[n+]2CC)Sc2cc(C)ccc21	none (no result: HIF activator, T cruzi inh, AI-2 QS modul)
COc1ccccc1C(=O)Nc1ccc2c(c1)OC[C@@H](C)NC[C@@H](C)[C@@H](OC)CN(C)C2=O	none (no result: HIF activator, T cruzi inh, AI-2 QS modul)
S=C(Nc1ccc(Cl)cc1)Nc1ccc2cn[nH]c2c1	HIF activator 10
CC(C)CC#Cc1ccc2c(c1)O[C@H](CN(C)Cc1ccc3c(c1)OCO3)[C@H](C)CN([C@@H](C)CO)S2(=O)=O	none (no result: HIF activator, T cruzi inh, AI-2 QS modul)
COc1cc(C(O)c2nc3ccccc3n2C(C)C)cc(OC)c1OC (centres undefined)	ARNT-TACC3 inh 50
COc1cccc(C(=O)NC(C)C(c2cccs2)N2CCOCC2)c1 (centres undefined)	none
Cc1ccc(Cl)cc1N1CCN(Cc2cc(=O)n3ccsc3n2)CC1	none
O=C(C[C@@H]1CC[C@H]2[C@@H](COC[C@H](O)CN2C(=O)Nc2ccc(Cl)c(Cl)c2)O1)NCc1ccc(F)cc1	none (no result: HIF activator, T cruzi inh, AI-2 QS modul)
O=C(NNc1ccccc1)C(=O)NNS(=O)(=O)c1ccc(CCCl)cc1	T cruzi inh 72
Cc1ccc(OCC(=O)N2CCN(c3nnc(-c4ccc(C)cc4)c4ccccc34)CC2)cc1	T cruzi inh 61
COc1ccc(CCNC(=O)c2cc(-c3cccs3)on2)cc1OC	HIF activator 16
C/C=C/c1ccc([C@@H]2[C@@H](CN(C)C(=O)CC)N(C(=O)NC(C)C)[C@H]2CO)cc1	none (no result: HIF activator, T cruzi inh, AI-2 QS modul)
CCCCOc1ccc(C(=O)NCC(=O)OC2CCOC2=O)cc1 (centres undefined)	HIF activator 305
CCCCN1/C(=C/c2ccc3ccccc3[n+]2CC)Sc2ccccc21	T cruzi inh 63
N#C/C(=C(/O)c1ccco1)c1nc2ccccc2s1	none
COc1ccc(C2CC(=O)N(CCCN(C)CCc3ccc(OC)c(OC)c3)C2)cc1 (centres undefined)	T cruzi inh 64
CC1=CC2(C#N)C3(N=C(N)C2(C#N)C(c2ccccc2)N1)OCCO3 (centres undefined)	none (no result: HIF activator, T cruzi inh, AI-2 QS modul)
O=C(C[C@@H]1CC[C@@H](NC(=O)CC2CC2)[C@@H](CO)O1)NCc1ccc(Cl)cc1	none (no result: HIF activator, T cruzi inh, AI-2 QS modul)
O=C1CN(C(=O)COc2ccc(Cl)c(Cl)c2)c2ccccc2N1	none (no result: HIF activator, T cruzi inh, AI-2 QS modul)
COc1ccc2nc(-c3cccc(N)c3)[nH]c2c1	HIF activator 13
Cc1ccc(OCC(=O)Nc2nc(-c3ccccn3)cs2)c(C)c1	none
C[C@H](CO)N1C[C@H](C)[C@@H](CN(C)Cc2ccc(Oc3ccccc3)cc2)Oc2c(NC(=O)c3ccc(-c4nccs4)cc3)cccc2C1=O	none (no result: HIF activator, T cruzi inh, AI-2 QS modul)
C[C@H](CO)N1C[C@H](C)[C@H](CN(C)S(=O)(=O)c2ccc(F)cc2)OCCCC[C@H](C)Oc2ccc(NS(C)(=O)=O)cc2C1=O	none (no result: HIF activator, T cruzi inh, AI-2 QS modul)
C[C@@H]1CN([C@@H](C)CO)C(=O)c2cccc(NS(=O)(=O)c3cccs3)c2O[C@@H]1CN(C)C(=O)Nc1ccc2c(c1)OCO2	none (no result: HIF activator, T cruzi inh, AI-2 QS modul)
CC(C)N(c1ccccc1)c1ccc(NC(=O)CCl)cc1	T cruzi inh 80
Cc1c(Cl)cccc1NC(=S)N(CCN(C)C)C(C)c1ccccn1 (centres undefined)	ARNT-TACC3 inh 54
CC(=O)OCCNc1cc(Sc2nc3ccccc3[nH]2)c2nonc2c1[N+](=O)[O-]	T cruzi inh 56
CC(=O)N(c1ccccc1)C1CCCC1	none
Cc1cccc(N/C=C(\[N+](=O)[O-])S(=O)(=O)c2ccccc2)c1C	T cruzi inh 82
CC(NC(=O)c1cccnc1)C(c1cccs1)N1CCOCC1 (centres undefined)	T cruzi inh 65 (no result: HIF activator)

Screening results: PubChem, Broad Institute
